Here are results for 80 compounds from ChEMBL document CHEMBL1150404, “Synthesis, alpha 1-adrenoceptor antagonist activity, and SAR study of novel arylpiperazine derivatives of phenytoin” (Bioorg Med Chem, 2008).

SMILES strings stand for the structures.

The nature of the assay: Displacement of [3H]prazosin from alpha-1-adrenoceptor in Wistar rat cerebral cortex membrane. In kind it is tissue-based. An outline of the steps:
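Rat brain homogenised in ice-cold 50 mM Tris–HCl pH 7.6, centrifuged twice at 20,000g for 20 min at 0–4 °C. Membranes incubated with [3H]prazosin 0.2 nM (α1) or [3H]clonidine 2 nM (α2) and 7–8 test concentrations (10^-11–10^-4 M). Filter-bound radioactivity counted by liquid scintillation; duplicates; curve-fitted, Ki by Cheng–Prusoff.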
As a reminder, the Ki is the equilibrium dissociation constant of an inhibitor or competing ligand from its target. A low value points to a stronger hold on the target. In the case of `CCOc1ccccc1OCCN1CCN(c2cnn(CCCCCCCN3CCN(c4ccccc4OCC)CC3)c(=O)c2Cl)CC1`, the affinity corresponds to a Ki of 0.05 nM.
On to `CCOc1ccccc1OCCN1CCN(c2cnn(CCCN3CCN(c4ccccc4OC)CC3)c(=O)c2Cl)CC1`, for which the Ki stood at 0.05 nM.
For `COc1ccccc1N1CCN(C(C)CN2C(=O)C3Nc4ccccc4C3N(C)C2=O)CC1` (stereo not given) the value was 0.1 nM; for `COc1ccccc1OCCN1CCN(c2cnn(CCCCCN3CCN(c4ccccc4OC)CC3)c(=O)c2Cl)CC1`, 0.05 nM; for `COc1cc2nc(N3CCN(C(=O)c4ccco4)CC3)nc(N)c2cc1OC` [PRAZOSIN], 0.24 nM.
The compound `CCOc1ccccc1OCCN1CCN(c2cnn(CCCCCN3CCN(c4ccccc4OC)CC3)c(=O)c2Cl)CC1` yielded a Ki of 0.05 nM.
With `CCOc1ccccc1N1CCN(CCn2ncc(N3CCN(CCOc4ccccc4OC)CC3)c(Cl)c2=O)CC1` the figure was 0.05 nM.
As to `COc1ccccc1N1CCN(C(C)CCN2C(=O)NC3c4ccccc4N(C)C3C2=O)CC1` (stereo not given), the inhibition constant (Ki) amounted to 0.1 nM.
Turning to `COc1ccccc1N1CCN(CCN2C(=O)C3Sc4ccccc4C3N(C)C2=O)CC1` (stereo not given), the Ki turned out to be 0.1 nM.
In the case of `CCOc1ccccc1OCCN1CCN(c2cnn(CCCCN3CCN(c4ccccc4OC(C)C)CC3)c(=O)c2Cl)CC1`, the Ki amounted to 0.05 nM.
Consider `COc1ccccc1N1CCN(CCCN2C(=O)NC3c4ccccc4N(C)C3C2=O)CC1` (stereo not given), for which affinity was put at a Ki of 0.1 nM.
For `O=c1ccc(-n2ccnc2)nn1CCCN1CCN(c2ccccc2Cl)CC1` the value was 0.2 nM; for `COc1ccccc1N1CCN(CCCN2C(=O)C3Sc4ccccc4C3N(C)C2=O)CC1` (stereo not given), 0.1 nM; for `CCOc1ccccc1N1CCN(CCCCn2ncc(N3CCN(CCOc4ccccc4OC)CC3)c(Cl)c2=O)CC1`, 0.05 nM.
`COc1ccccc1OCCN1CCN(c2cnn(CCCCCCCN3CCN(c4ccccc4OC)CC3)c(=O)c2Cl)CC1` came in with a Ki of 0.05 nM.
As for `CCOc1ccccc1OCCN1CCN(c2cnn(CCCCCN3CCN(c4ccccc4OCC)CC3)c(=O)c2Cl)CC1`, the Ki was 0.05 nM.
On to `COc1ccccc1N1CCN(CCCCCn2nc(-n3ccnc3)ccc2=O)CC1`, for which the affinity corresponds to a Ki of 0.2 nM.
Compound `COc1ccccc1N1CCN(CCCN2C(=O)C3Oc4ccccc4C3N(C)C2=O)CC1` (stereo not given) gave a Ki of 0.1 nM.
`COc1ccccc1N1CCN(CCN2C(=O)C3Sc4ccccc4C3N=C2C)CC1` (stereo not given): the affinity, expressed as Ki, was 0.5 nM.
With `CCOc1ccccc1OCCN1CCN(c2cnn(CCCCCCCN3CCN(c4ccccc4OC(C)C)CC3)c(=O)c2Cl)CC1`, affinity was put at a Ki of 0.05 nM.
With `COc1ccccc1OCCN1CCN(c2cnn(CCCCN3CCN(c4ccccc4OC)CC3)c(=O)c2Cl)CC1` the figure was 0.05 nM; with `COc1ccc(Cl)cc1N1CCN(CCN2C(=O)C3Nc4ccccc4C3N=C2C)CC1` (stereo not given), 0.5 nM.
With `COc1ccccc1N1CCN(CCN2C(=O)C3C(c4ccccc4N3C)N(C)C2=O)CC1` (stereo not given) the figure was 0.1 nM.
In turn, `CCOc1ccccc1OCCN1CCN(c2cnn(CCCN3CCN(c4ccccc4OC(C)C)CC3)c(=O)c2Cl)CC1` showed a Ki of 0.05 nM.
Turning to `COc1ccccc1N1CCN(CCN2C(=O)NC3c4ccccc4N(C)C3C2=O)CC1` (stereo not given), the affinity corresponds to a Ki of 0.1 nM.
Consider `COc1ccccc1N1CCN(C(C)CN2C(=O)C3C(c4ccccc4N3C)N(C)C2=O)CC1` (stereo not given), for which the affinity, expressed as Ki, was 0.1 nM.
The compound `COc1ccccc1OCCN1CCN(c2cnn(CCCCCN3CCN(c4ccccc4OC(C)C)CC3)c(=O)c2Cl)CC1` returned a Ki of 0.05 nM.
`COc1ccccc1N1CCN(C(C)CCN2C(=O)C3C(c4ccccc4N3C)N(C)C2=O)CC1` (stereo not given) came in with a Ki of 0.1 nM.
For `COc1ccccc1N1CCN(CCCN2C(=O)C3Nc4ccccc4C3N(C)C2=O)CC1` (stereo not given) the value was 0.1 nM.
As for `COc1ccccc1N1CCN(CCN2C(=O)NC3c4ccccc4NC3C2=O)CC1` (stereo not given), the Ki came out at 0.1 nM.
On to `COc1ccccc1N1CCN(CCCN2C(=O)NC3c4ccccc4SC3C2=O)CC1` (stereo not given), for which the Ki worked out at 0.1 nM.
With `CCOc1ccccc1N1CCN(CCCn2ncc(N3CCN(CCOc4ccccc4OC)CC3)c(Cl)c2=O)CC1`, the affinity, expressed as Ki, was 0.05 nM.
For `COc1ccccc1N1CCN(C(C)CCN2C(=O)NC3c4ccccc4NC3C2=O)CC1` (stereo not given), the inhibition constant Ki was determined as 0.1 nM.
In turn, `COc1ccccc1N1CCN(CCN2C(=O)NC3c4ccccc4SC3C2=O)CC1` (stereo not given) gave a Ki of 0.1 nM.
For `COc1ccc(Cl)cc1N1CCN(CCN2C(=O)C3Sc4ccccc4C3N=C2C)CC1` (stereo not given), the Ki was 0.5 nM.
`COc1ccccc1N1CCN(C(C)CN2C(=O)NC3c4ccccc4N(C)C3C2=O)CC1` (stereo not given): the Ki was determined as 0.1 nM.
`CCOc1ccccc1OCCN1CCN(c2cnn(CCCCCCN3CCN(c4ccccc4OC(C)C)CC3)c(=O)c2Cl)CC1` gave a Ki of 0.05 nM.
Compound `CCOc1ccccc1N1CCN(CCCCCCCn2ncc(N3CCN(CCOc4ccccc4OC)CC3)c(Cl)c2=O)CC1` had a Ki of 0.05 nM.
With `COc1ccccc1N1CCN(C(C)CCN2C(=O)C3Sc4ccccc4C3N(C)C2=O)CC1` (stereo not given) the figure was 0.1 nM; with `COc1ccccc1N1CCN(C(C)CCN2C(=O)NC3c4ccccc4SC3C2=O)CC1` (stereo not given), 0.1 nM.
Regarding `COc1ccccc1N1CCN(CCN2C(=O)C3Nc4ccccc4C3N=C2C)CC1` (stereo not given), affinity was put at a Ki of 0.5 nM.
Regarding `COc1ccccc1N1CCN(CCCn2nc(-n3ccnc3)ccc2=O)CC1`, the affinity corresponds to a Ki of 0.2 nM.
The compound `COc1ccccc1OCCN1CCN(c2cnn(CCN3CCN(c4ccccc4OC)CC3)c(=O)c2Cl)CC1` came in with a Ki of 0.05 nM.
`COc1ccccc1OCCN1CCN(c2cnn(CCCCCCN3CCN(c4ccccc4OC)CC3)c(=O)c2Cl)CC1` registered a Ki of 0.05 nM.
In turn, `COc1ccccc1OCCN1CCN(c2cnn(CCCCCCN3CCN(c4ccccc4OC(C)C)CC3)c(=O)c2Cl)CC1` registered an inhibitory constant (Ki) of 0.05 nM.
Turning to `CCOc1ccccc1OCCN1CCN(c2cnn(CCCCCCN3CCN(c4ccccc4OC)CC3)c(=O)c2Cl)CC1`, the Ki turned out to be 0.05 nM.
Take `COc1ccccc1N1CCN(CCCCCCCn2ncc(N3CCN(CC4COc5ccccc5O4)CC3)c(Cl)c2=O)CC1` (stereo not given): the Ki is 0.05 nM.
With `COc1ccccc1N1CCN(C(C)CN2C(=O)NC3c4ccccc4OC3C2=O)CC1` (stereo not given), the inhibitory constant (Ki) is 0.1 nM.
For `COc1ccccc1OCCN1CCN(c2cnn(CCN3CCN(c4ccccc4OC(C)C)CC3)c(=O)c2Cl)CC1`, the Ki came to 0.05 nM.
For `CCOc1ccccc1OCCN1CCN(c2cnn(CCN3CCN(c4ccccc4OC)CC3)c(=O)c2Cl)CC1`, affinity was put at a Ki of 0.05 nM.
For `COc1ccccc1N1CCN(C(C)CN2C(=O)NC3c4ccccc4NC3C2=O)CC1` (stereo not given) the value was 0.1 nM; for `COc1ccccc1N1CCN(CCCN2C(=O)C3C(c4ccccc4N3C)N(C)C2=O)CC1` (stereo not given), 0.1 nM; for `O=c1ccc(-n2cnc3ccccc32)nn1CCCCCCCN1CCN(c2ccccc2Cl)CC1`, 0.2 nM.
The compound `CCOc1ccccc1OCCN1CCN(c2cnn(CCCCN3CCN(c4ccccc4OCC)CC3)c(=O)c2Cl)CC1` showed a Ki of 0.05 nM.
`CCOc1ccccc1OCCN1CCN(c2cnn(CCCN3CCN(c4ccccc4OCC)CC3)c(=O)c2Cl)CC1`: the affinity, expressed as Ki, was 0.05 nM.
For `CCOc1ccccc1N1CCN(CCCCCCn2ncc(N3CCN(CCOc4ccccc4OC)CC3)c(Cl)c2=O)CC1` the value was 0.05 nM.
Compound `COc1ccccc1OCCN1CCN(c2cnn(CCCCCCCN3CCN(c4ccccc4OC(C)C)CC3)c(=O)c2Cl)CC1` had a Ki of 0.05 nM.
`COc1ccccc1N1CCN(CCN2C(=O)C3Nc4ccccc4C3N(C)C2=O)CC1` (stereo not given): the Ki is 0.1 nM.
With `COc1ccccc1N1CCN(CCCN2C(=O)NC3c4ccccc4OC3C2=O)CC1` (stereo not given), the Ki was found to be 0.1 nM.
With `CCOc1ccccc1N1CCN(CCCCCn2ncc(N3CCN(CCOc4ccccc4OC)CC3)c(Cl)c2=O)CC1` the figure was 0.05 nM.
Consider `COc1ccccc1N1CCN(C(C)CCN2C(=O)C3Oc4ccccc4C3N(C)C2=O)CC1` (stereo not given), for which the Ki turned out to be 0.1 nM.
For `CCOc1ccccc1OCCN1CCN(c2cnn(CCN3CCN(c4ccccc4OC(C)C)CC3)c(=O)c2Cl)CC1` the value was 0.05 nM; for `COc1ccccc1OCCN1CCN(c2cnn(CCCN3CCN(c4ccccc4OC)CC3)c(=O)c2Cl)CC1`, 0.05 nM; for `COc1ccccc1N1CCN(C(C)CN2C(=O)NC3c4ccccc4SC3C2=O)CC1` (stereo not given), 0.1 nM.
As to `COc1ccccc1N1CCN(CCN2C(=O)C3Oc4ccccc4C3N(C)C2=O)CC1` (stereo not given), affinity was put at a Ki of 0.1 nM.
With `CCOc1ccccc1OCCN1CCN(c2cnn(CCCCCCCN3CCN(c4ccccc4OC)CC3)c(=O)c2Cl)CC1` the figure was 0.05 nM; with `CCOc1ccccc1OCCN1CCN(c2cnn(CCN3CCN(c4ccccc4OCC)CC3)c(=O)c2Cl)CC1`, 0.05 nM.
For `COc1ccccc1N1CCN(C(C)CN2C(=O)C3Sc4ccccc4C3N(C)C2=O)CC1` (stereo not given) the value was 0.1 nM; for `CCOc1ccccc1OCCN1CCN(c2cnn(CCCCCCN3CCN(c4ccccc4OCC)CC3)c(=O)c2Cl)CC1`, 0.05 nM.
`CCOc1ccccc1OCCN1CCN(c2cnn(CCCCCN3CCN(c4ccccc4OC(C)C)CC3)c(=O)c2Cl)CC1`: the Ki was determined as 0.05 nM.
On to `COc1ccccc1N1CCN(CCN2C(=O)NC3c4ccccc4OC3C2=O)CC1` (stereo not given), for which the affinity, expressed as Ki, was 0.1 nM.
With `COc1ccccc1N1CCN(CCCCCCn2nc(-n3ccc4ccccc43)ccc2=O)CC1` the figure was 0.2 nM; with `COc1ccccc1N1CCN(CCCCCCCn2nc(-n3ccc4ccccc43)ccc2=O)CC1`, 0.2 nM; with `COc1ccccc1N1CCN(CCCN2C(=O)NC3c4ccccc4NC3C2=O)CC1` (stereo not given), 0.1 nM.
Consider `CCOc1ccccc1OCCN1CCN(c2cnn(CCCCN3CCN(c4ccccc4OC)CC3)c(=O)c2Cl)CC1`, for which the Ki turned out to be 0.05 nM.
For `COc1ccccc1OCCN1CCN(c2cnn(CCCN3CCN(c4ccccc4OC(C)C)CC3)c(=O)c2Cl)CC1` the value was 0.05 nM.
For `COc1ccccc1OCCN1CCN(c2cnn(CCCCN3CCN(c4ccccc4OC(C)C)CC3)c(=O)c2Cl)CC1` the value was 0.05 nM; for `COc1ccccc1N1CCN(C(C)CCN2C(=O)NC3c4ccccc4OC3C2=O)CC1` (stereo not given), 0.1 nM.
Turning to `COc1ccccc1N1CCN(C(C)CCN2C(=O)C3Nc4ccccc4C3N(C)C2=O)CC1` (stereo not given), the affinity corresponds to a Ki of 0.1 nM.
For `COc1ccccc1N1CCN(C(C)CN2C(=O)C3Oc4ccccc4C3N(C)C2=O)CC1` (stereo not given) the value was 0.1 nM.
